Test results as given in ChEMBL document CHEMBL4145607, “Tamarixetin Exhibits Anti-inflammatory Activity and Prevents Bacterial Sepsis by Increasing IL-10 Production” (J Nat Prod, 2018).
Calls of active or inactive are those of the source.

Tests used:
BMDC = test: Inhibition of LPS-induced immune response in C57BL/6 mouse BMDC assessed as increase in IL10 secretion at 25 uM pretreated for 30 mins followed by LPS-challenge measured after 6 hrs by ELISA; format: functional, cell-based
Summary of the method: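 Bone marrow from 6-week-old female C57BL/6 mice, RBC-lysed, cultured in RPMI-1640/10% FBS with 10 ng·mL−1 rmGM-CSF, 37 °C, 5% CO2; medium refreshed days 3 and 5. DCs pretreated 30 min with compound, then LPS 50 ng·mL−1 for 6 h; supernatant IL-10 by sandwich ELISA; means ± SEM.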

Mus musculus [1] = test: Antiseptic activity in Balb/c mouse model of Escherichia coli K1 infection-induced sepsis assessed as increase in survival rate at 1 mg/kg, ip pretreated for 1 hr followed by Escherichia coli K1 infection measured over 72 hrs relative to control; format: functional
Summary of the method: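 BALB/c mice dosed i.p. 1 h before i.p. E. coli K1 strain RS218 (O18:K1:H7) challenge, 1 × 10^7 CFU per mouse, diluted in LB broth; n = 10; survival monitored over 72 h.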

Mus musculus [2] = test: Antiseptic activity in Balb/c mouse model of Escherichia coli K1 infection-induced sepsis assessed as reduction in bacterial count in lungs at 50 mg/kg, ip pretreated for 1 hr followed by Escherichia coli K1 infection measured after 12 hrs; format: functional, organism-based
Summary of the method: (§1)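 BALB/c mice dosed i.p. 1 h before i.p. E. coli K1 (1 × 10^6 CFU per mouse); killed at 12 h. Lungs and kidneys removed aseptically into 1 mL sterile PBS, homogenised on ice, diluted 1:1000 in PBS, 10 μL plated on LB agar, 24 h at 37 °C, colonies counted.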

Mus musculus [3] = test: Antiseptic activity in Balb/c mouse model of Escherichia coli K1 infection-induced sepsis assessed as reduction in serum endotoxin level at 50 mg/kg, ip pretreated for 1 hr followed by Escherichia coli K1 infection measured after 12 hrs by chromogenic assay; format: functional, organism-based
Summary of the method: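 BALB/c mice dosed i.p. 1 h before i.p. E. coli K1 (1 × 10^6 CFU per mouse), sera taken at 12 h. Serum diluted 10-fold in endotoxin-free PBS, LAL chromogenic end-point assay; background subtracted, quantified against E. coli endotoxin standard, reported as EU·mL−1.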

Mus musculus [4] = test: Antiseptic activity in Balb/c mouse model of Escherichia coli K1 infection-induced sepsis assessed as reduction in bacterial count in kidneys at 50 mg/kg, ip pretreated for 1 hr followed by Escherichia coli K1 infection measured after 12 hrs; format: functional, organism-based; summary of the method: as §1

O=c1c(O)c(-c2ccc(O)c(O)c2)oc2cc(O)cc(O)c12
inactive: inhibition (BMDC) | Activity (Mus musculus [1]) | Activity (Mus musculus [2]) | Activity (Mus musculus [3]) | Activity (Mus musculus [4])
